Experiments:
[1] = Inhibition of Saccharomyces cerevisiae alpha-glucosidase using p-nitrophenyl-alpha-D-glucopyranoside substrate incubated for 30 mins
Summary of the method: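 Sample solution received 3 mM p-nitrophenyl-α-D-glucopyranoside and 0.2 U/mL α-glucosidase (stock levels) in 0.01 M phosphate buffer pH 7.0, incubated at 37 °C for 30 min. Stopped with 0.1 M Na2CO3; p-nitrophenol release read at 401 nm. IC50 is the concentration giving 50% inhibition of enzyme activity; acarbose as positive control.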

[2] = system: HeLa; assay: Cytotoxicity against human HeLa cells assessed as reduction in cell viability incubated for 72 hrs by WST-8 dye based assay; type: functional
Summary of the method: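 HeLa cells kept in DMEM with 10% FBS, 0.1% NaHCO3 and 1% antibiotic-antimycotic. Cells seeded at 2 × 10^3/well and grown 24 h at 37 °C in humidified 5% CO2. Washed with PBS, then exposed to serially diluted samples in DMEM for 72 h. Washed twice, given DMEM with 10% WST-8 for 3 h, A450 read; viability from mean of three wells; IC50.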

[3] = system: Saccharomyces cerevisiae; assay: Potency index, ratio of IC50 for Acarbose to IC50 for test compound for inhibition of Saccharomyces cerevisiae alpha-glucosidase using p-nitrophenyl-alpha-D-glucopyranoside substrate incubated for 30 mins

Row | Structure (SMILES) | IC50 [1] | Ratio IC50 [3] | IC50 [2]
1 | CC=C(C)C(=O)N[C@@H](c1ccccc1)[C@@H](O)C(=O)O[C@H]1C[C@@]2(O)[C@@H](OC(=O)c3ccccc3)[C@@H]3[C@]4(OC(C)=O)CO[C@@H]4C[C@H](O[C@@H]4OC[C@@H](O)[C@H](O)[C@H]4O)[C@@]3(C)C(=O)[C@H](OC(C)=O)C(=C1C)C2(C)C | > 250 µM | – | 0.14 µM
2 | CC(=O)O[C@@]12CO[C@@H]1C[C@H](O)[C@@]1(C)C(=O)[C@H](O)C3=C(C)[C@@H](OC(=O)[C@H](O)[C@@H](NC(=O)c4ccccc4)c4ccccc4)C[C@@](O)([C@@H](OC(=O)c4ccccc4)[C@H]21)C3(C)C | > 250 µM | – | 0.00075 µM
3 | CC(=O)O[C@@]12CO[C@@H]1C[C@@H](O)[C@@]1(C)C(=O)[C@H](O)C3=C(C)[C@@H](OC(=O)[C@H](O)[C@@H](NC(=O)c4ccccc4)c4ccccc4)C[C@@](O)([C@@H](OC(=O)c4ccccc4)[C@H]21)C3(C)C | 48.8 µM | – | 8.5e-05 µM
4 | C=C1[C@@H](OC(C)=O)CC[C@@]2(C)C[C@H](OC(C)=O)C3=C(C)C[C@H](OC(=O)C(C)C(C)O)[C@@H]([C@@H](OC(C)=O)[C@H]12)C3(C)C (some centres undefined) | 194 µM | – | > 10 µM
5 | CCCCCCCCC/C=C\CC/C=C/[C@@H](O)[C@H](CO[C@@H]1O[C@H](CO)[C@@H](O)[C@H](O)[C@H]1O)NC(=O)[C@H](O)CCCCCCCCCCCCC | > 250 µM | – | > 10 µM
6 | CCCCCC(=O)N[C@@H](c1ccccc1)[C@@H](O)C(=O)O[C@H]1C[C@@]2(O)[C@@H](OC(=O)c3ccccc3)[C@@H]3[C@]4(OC(C)=O)CO[C@@H]4C[C@H](O[C@@H]4OC[C@@H](O)[C@H](O)[C@H]4O)[C@@]3(C)C(=O)[C@H](O)C(=C1C)C2(C)C | 86.9 µM | – | 0.05 µM
7 | C=C1[C@@H](O)C[C@H](OC(C)=O)[C@@]2(C)[C@@H](OC(C)=O)[C@H](OC(C)=O)C3=C(C)C(=O)C[C@@H]([C@@H](O)[C@H]12)C3(C)C | > 250 µM | – | > 10 µM
8 | COc1cc([C@H]2c3cc(O)c(OC)cc3C[C@H]3C(=O)OC[C@H]23)ccc1O [ALPHA-CONIDENDRIN] | 194 µM | – | > 10 µM
9 | C[C@H]1O[C@H](O[C@H]2[C@H](O)[C@@H](O)[C@@H](O[C@H]3[C@H](O)[C@@H](O)C(O)O[C@@H]3CO)O[C@@H]2CO)[C@H](O)[C@@H](O)[C@@H]1N[C@H]1C=C(CO)[C@@H](O)[C@H](O)[C@H]1O (some centres undefined) [ACARBOSE] | 215 µM | – | –
10 | CC(=O)O[C@@]12CO[C@@H]1C[C@H](O)[C@@]1(C)C(=O)[C@H](O)C3=C(C)C(=O)C[C@@](O)([C@@H](OC(=O)c4ccccc4)[C@H]21)C3(C)C | > 250 µM | – | > 10 µM
11 | CC(C)CC[C@@H](O)[C@](C)(O)[C@H]1CC[C@@]2(O)C3=CC(=O)[C@@H]4C[C@@H](O)[C@@H](O)C[C@]4(C)[C@H]3CC[C@]12C [PONASTERONE A] | 115 µM | – | > 10 µM
12 | C=C1[C@@H]2[C@H](OC(C)=O)[C@@H]3CC(=O)[C@@]4(C)OC[C@@]3(C)[C@@]4(O)[C@@H](OC(C)=O)[C@H](OC(C)=O)[C@]2(COC(=O)c2ccccc2)[C@@H](OC(C)=O)C[C@@H]1O | > 250 µM | – | > 10 µM
13 | CC(=O)O[C@H]1C(=O)[C@@]2(C)[C@H]([C@H](OC(=O)c3ccccc3)[C@]3(O)C[C@H](OC(=O)[C@H](O)[C@@H](NC(=O)c4ccccc4)c4ccccc4)C(C)=C1C3(C)C)[C@]1(OC(C)=O)CO[C@@H]1C[C@@H]2O [PACLITAXEL] | > 250 µM | – | –
14 | C=C1[C@@H](O)C[C@H](OC(C)=O)[C@@]2(C)[C@@H](OC(C)=O)[C@H](OC(C)=O)C3=C(C)C(=O)C[C@@H]([C@@H](OC(C)=O)[C@H]12)C3(C)C | > 250 µM | – | > 10 µM

Continued by falling IC50 [1], values first:

Row | IC50 [1] | Ratio IC50 [3] | Structure (SMILES) | IC50 [2]
15 | 175 µM | – | COc1cc(C[C@@H]2COC(=O)[C@H]2Cc2ccc(O)c(OC)c2)ccc1O | > 10 µM
16 | 142 µM | – | C/C=C(\C)C(=O)N[C@@H](c1ccccc1)[C@@H](O)C(=O)O[C@H]1C[C@@]2(O)[C@@H](OC(=O)c3ccccc3)[C@@H]3[C@]4(OC(C)=O)CO[C@@H]4C[C@H](O[C@@H]4OC[C@@H](O)[C@H](O)[C@H]4O)[C@@]3(C)C(=O)C(=O)C(=C1C)C2(C)C | –
17 | 113 µM | – | C=C1[C@@H](O)CC[C@@]2(C)C[C@H](OC)C3=C(C)C[C@H](OC(=O)C(C)C(C)O)[C@@H]([C@@H](OC(C)=O)[C@H]12)C3(C)C (some centres undefined) | –
18 | 111 µM | – | C=C1[C@@H](OC(=O)/C=C/c2ccccc2)C[C@H](OC(C)=O)[C@@]2(C)[C@@H](OC(C)=O)[C@H](OC(C)=O)C3=C(C)C(=O)C[C@@H]([C@@H](OC(C)=O)[C@H]12)C3(C)C | –
19 | 97.5 µM | – | CO[C@H]1O[C@H]2[C@@H]3[C@@H]1[C@@H](O)C[C@H](O)[C@@]3(C)[C@@H](O)[C@H](OC(C)=O)C1=C(C)[C@@H](OC(C)=O)C[C@]2(O)C1(C)C | > 10 µM
20 | 94.1 µM | – | CCCCCC(=O)N[C@@H](c1ccccc1)[C@@H](O)C(=O)O[C@H]1C[C@@]2(O)[C@@H](OC(=O)c3ccccc3)[C@@H]3[C@]4(OC(C)=O)CO[C@@H]4C[C@H](O[C@@H]4OC[C@@H](O)[C@H](O)[C@H]4O)[C@@]3(C)C(=O)[C@H](OC(C)=O)C(=C1C)C2(C)C | 0.0015 µM
21 | 88.5 µM | – | C=C1[C@H]2C[C@]34CC=C(C)C3[C@@H](OC4(C)C)[C@H](OC(C)=O)[C@]2(C)[C@@H](OC(C)=O)C[C@@H]1O (some centres undefined) | > 10 µM
22 | 87.2 µM | – | CC1(C)CC[C@]2(C(=O)O)CC[C@]3(C)C(=CC[C@@H]4[C@@]5(C)CC[C@H](O)C(C)(C)[C@@H]5CC[C@]43C)[C@@H]2C1 [OLEANOLIC_ACID] | –
23 | 83.6 µM | – | CC(=O)O[C@@]12CO[C@@H]1C[C@H](O[C@@H]1OC[C@@H](O)[C@H](O)[C@H]1O)[C@@]1(C)C(=O)C(=O)C3=C(C)CC[C@@]3(C(C)(C)OC(=O)c3ccccc3)[C@@H](O)[C@H]21 | 4.9 µM
24 | 46.5 µM | – | COc1cc(C[C@H]2COC(=O)[C@@H]2Cc2ccc(O)c(OC)c2)ccc1O [MATAIRESINOL] | –
25 | 42.7 µM | – | CC(=O)O[C@H]1C(=O)[C@]2(C)[C@H](O)C[C@H]3OC[C@@]3(OC(C)=O)[C@H]2[C@H](OC(=O)c2ccccc2)[C@]2(O)C[C@H](OC(=O)[C@H](O)[C@@H](NC(=O)c3ccccc3)c3ccccc3)C(C)=C1C2(C)C | –
26 | 38 µM | – | C=C1[C@@H](OC(=O)/C=C/c2ccccc2)C[C@H](OC(C)=O)[C@]2(C)[C@@H]1C[C@@H]1C[C@H](OC(C)=O)C(C)=C([C@@H](OC(C)=O)[C@@H]2OC(C)=O)C1(C)C | 5.7 µM
27 | 31.8 µM | – | C=C1[C@@H](OC(C)=O)CC[C@@]2(C)C[C@H](OC)C3=C(C)C[C@H](OC(C)=O)[C@@H]([C@@H](OC(C)=O)[C@H]12)C3(C)C | –
28 | 15 µM | – | C=C1[C@@H](OC(=O)/C=C/c2ccccc2)C[C@H](OC(C)=O)[C@]2(C)[C@@H]1C[C@@H]1C[C@H](O)C(C)=C([C@@H](OC(C)=O)[C@@H]2OC(C)=O)C1(C)C [TAXEZOPIDINE H] | > 10 µM
29 | 3.6 µM | 60 | C=C1[C@@H](OC(C)=O)CC[C@@]2(C)C[C@H](OC)C3=C(C)C[C@H](OC(=O)C(C)C(C)O)[C@@H]([C@@H](OC(C)=O)[C@H]12)C3(C)C (some centres undefined) | –
